Results on one compound are retold here after ChEMBL document CHEMBL1821588, “Synthesis and in vivo evaluation of [O-methyl-11C] N-[3,5-dichloro-2-(methoxy)phenyl]-4-(methoxy)-3-(1-piperazinyl)benzenesulfonamide as an imaging probe for 5-HT6 receptors” (Bioorg Med Chem, 2011).

A word on the fraction unbound: it is the share of the substance not bound to proteins or other matrix. A lower fraction unbound goes with extensive binding.

Structures are written as SMILES.

Series [1] is described as follows: Drug uptake in baboon pareital cortex at 5 mCi, iv measured during 90 mins. It is filed as ADME, organism-based. The following applies: papio anubis, in vivo, 1.5 h. A digest of the protocol: (§1)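 Fasted baboon immobilized with ketamine (10 mg/kg, im), then anesthetized with 1.5–2.0% isoflurane by endotracheal tube and kept at 37 °C. A 10 min transmission scan preceded tracer. Tracer given as 5 ± 1 mCi iv bolus (S.A. 2300 ± 250 Ci/mmol). Emission collected 90 min in 3-D mode on HR+ PET. Arterial samples (30 over 90 min) gave the input function.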

Series [2] can be described thus: Drug uptake in baboon prefrontal cortex at 5 mCi, iv measured during 90 mins. Type of series: ADME, organism-based. The settings on record: papio anubis, in vivo, 1.5 h. A digest of the protocol: as §1
Series [3] is described as follows: Metabolic stability in baboon plasma assessed as unchanged radioligand at 4 mins by HPLC. It is filed as ADME, cell-free. The settings on record: papio anubis, read-out: Stability.
Series [4] in a line: Metabolic stability in baboon plasma assessed as unchanged radioligand at 60 mins by HPLC. Type of series: ADME, cell-free. The following applies: papio anubis, read-out: Stability. A digest of the protocol: (§2)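 Arterial blood sampled at 2, 6, 12, 30, 60 and 90 min post-injection and spun; 0.5 ml plasma mixed with 0.7 ml acetonitrile, vortexed, centrifuged 14,000 rpm 4 min. Supernatant run on reverse-phase ODS HPLC (acetonitrile/0.1 M ammonium formate 35:65, 2 ml/min) with radioactivity detection. Parent percentage corrected for background and decay; QC tracer sample injected at start and end.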

A short description of series [5]: Metabolic stability in baboon plasma assessed as unchanged radioligand at 12 mins by HPLC. It is filed as ADME, cell-free. The following applies: papio anubis, read-out: Stability. In outline:
as §2

A short description of series [6]: Fraction unbound in baboon plasma by HPLC. It is filed as ADME, cell-free. The settings on record: papio anubis.
A short description of series [7]: Fraction unbound in human plasma by HPLC. Type of series: ADME, cell-free.
Series [8] can be described thus: Drug uptake in baboon amygdala at 5 mCi, iv measured during 90 mins. Type of series: ADME, organism-based. The following applies: papio anubis, in vivo, 1.5 h. In outline: as §1
Series [9] can be described thus: Drug uptake in baboon hippocampus at 5 mCi, iv measured during 90 mins. Type of series: ADME, organism-based. The settings on record: papio anubis, in vivo, 1.5 h. In outline: as §1
Series [10] is described as follows: Metabolic stability in baboon plasma assessed as unchanged radioligand at 30 mins by HPLC. Type of series: ADME, cell-free. The settings on record: papio anubis, read-out: Stability. A digest of the protocol: as §2
Series [11] is described as follows: Drug uptake in baboon temporal cortex at 5 mCi, iv measured during 90 mins. It is filed as ADME, organism-based. The following applies: papio anubis, in vivo, 1.5 h. In outline:
as §1

A short description of series [12]: Metabolic stability in baboon plasma assessed as unchanged radioligand at 90 mins by HPLC. Type of series: ADME, cell-free. The following applies: papio anubis, read-out: Stability. A digest of the protocol:
as §2

A short description of series [13]: Metabolic stability in baboon plasma assessed as unchanged radioligand at 2 mins by HPLC. It is filed as ADME, cell-free. The following applies: papio anubis, read-out: Stability. A digest of the protocol: as §2
A short description of series [14]: Drug uptake in baboon striatum at 5 mCi, iv measured during 90 mins. The settings on record: papio anubis, in vivo, 1.5 h. Type of series: ADME, organism-based. A digest of the protocol:
as §1

Series [15] in a line: Drug uptake in baboon parahippocampal gyrus at 5 mCi, iv measured during 90 mins. It is filed as ADME, organism-based. The settings on record: papio anubis, in vivo, 1.5 h. A digest of the protocol:
as §1

A short description of series [16]: Drug uptake in baboon cerebellum at 5 mCi, iv measured during 90 mins. It is filed as ADME, organism-based. The following applies: papio anubis, in vivo, 1.5 h. A digest of the protocol: as §1
Series [17] is described as follows: Drug uptake in baboon anterior cingulate at 5 mCi, iv measured during 90 mins. It is filed as ADME, organism-based. The settings on record: papio anubis, in vivo, 1.5 h. A digest of the protocol: as §1

As to `COc1ccc(S(=O)(=O)Nc2cc(Cl)cc(Cl)c2O[11CH3])cc1N1CCNCC1`, the Drug uptake result in series [1] was “Active”; in [2] it was “Not Active”; in series [8], “Active”; in [9] it was “Active”; in [11] it was “Active”; in series [14] it was “Not Active”. For the same compound, the Drug uptake result in [15] is recorded as “Active”; in series [16], “Not Active”; in [17] it was “Not Active”. Besides, the remaining at 4 min in series [3] worked out at 94%. Besides, the remaining at 1 h in [4] was 32%. In addition, the remaining at 0.2 h in series [5] turned out to be 71%. Also, the unbound share (fraction unbound) turned out to be 0.05 in [6] and 0.01 in series [7]. Further, in series [10], the remaining at 0.5 h was 45%. In addition, the remaining at 1.5 h in series [12] turned out to be 27%. Moreover, the remaining at 2 min in series [13] amounted to 99%.
